What was measured:
Mus musculus [1] = experiment: Analgesic activity in albino mouse assessed as inhibition of acetic acid-induced writhing at 60 mg/kg, po administered 1 hr prior challenge relative to control; assay type: functional
How it was run: (§1)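 Male albino mice (25-30 g), fasted 20-24 h, groups of 5. Dosed orally as suspension in 0.5% sodium CMC; vehicle controls. 1 h later, 1% acetic acid in normal saline (10 ml/kg) given ip. Starting 5 min after injection, writhes counted over 30 min. Percent inhibition calculated from group mean writhes versus control.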

Rattus norvegicus [2] = experiment: Antipyretic activity in Wistar rat assessed as reduction in Brewer's yeast-induced hyperthermia measured as rectal temperature at 60 mg/kg, po administered 18 hrs post challenge measured after 2 hrs post dose (reference value: 39.320 +/- 0.102 degC); assay type: functional
How it was run: (§2)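 Male Wistar rats (200-300 g), fasted, groups of 5. Fever induced by sc 15% brewer's yeast in normal saline (10 ml/kg). Rectal temperature taken with a digital thermometer inserted about 7 mm. After 18 h, rats at 38 °C or above were used. Dosed orally as suspension in 0.5% CMC; vehicle controls. Temperature then read at set times after dosing. Values are means of five.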

Rattus norvegicus [3] = experiment: Antipyretic activity in Wistar rat assessed as reduction in Brewer's yeast-induced hyperthermia measured as rectal temperature at 60 mg/kg, po administered 18 hrs post challenge measured after 3 hrs post dose (reference value: 39.400 +/- 0.071 degC); assay type: functional; how it was run: as §2
Mus musculus [4] = experiment: Neurotoxicity in po dosed albino mouse assessed as alteration of motor activity […] by rotarod test; assay type: toxicity, organism-based; conditions: in vivo
[5] = Hydrolysis of the compound in simulated intestinal fluid at 10 mg after 120 mins by spectrophotometry; assay type: ADME; conditions: read-out: Drug degradation
How it was run: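 Samples shaken on an orbital shaker at 37 ± 2 °C in simulated intestinal fluid. Aliquots were drawn at 0, 15, 30, 45, 60, 75, 90, 105 and 120 min, then diluted, filtered and read spectrophotometrically at each compound's λmax. % hydrolysed = (A0 − A120)/A0 × 100.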

[6] = Partition co-efficient, log P of the compound in ocatanol-water by shake flask method; assay type: physicochemical; conditions: octanol/water
How it was run: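 Shake-flask method: 2 mg dissolved in 50 ml water plus 50 ml octanol, shaken 30 min and left 24 h to equilibrate. Phases were separated, and octanol-phase concentration was taken from absorbance against a standard curve. Log P was calculated from that concentration.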

Rattus norvegicus [7] = experiment: Antipyretic activity in Wistar rat assessed as reduction in Brewer's yeast-induced hyperthermia measured as rectal temperature at 60 mg/kg, po administered 18 hrs post challenge measured after 1 hr post dose (reference value: 39.300 +/- 0.071 degC); assay type: functional; how it was run: as §2
Rattus norvegicus [8] = experiment: Antipyretic activity in Wistar rat assessed as reduction in Brewer's yeast-induced hyperthermia measured as rectal temperature at 150 mg/kg, po administered 18 hrs post challenge measured after 1 hr post dose (reference value: 39.300 +/- 0.071 degC); assay type: functional; how it was run: as §2
Rattus norvegicus [9] = experiment: Antipyretic activity in Wistar rat assessed as reduction in Brewer's yeast-induced hyperthermia measured as rectal temperature at 150 mg/kg, po administered 18 hrs post challenge measured after 2 hrs post dose (reference value: 39.320 +/- 0.102 degC); assay type: functional; how it was run: as §2
Rattus norvegicus [10] = experiment: Antipyretic activity in Wistar rat assessed as reduction in Brewer's yeast-induced hyperthermia measured as rectal temperature at 150 mg/kg, po administered 18 hrs post challenge measured after 3 hrs post dose (reference value: 39.400 +/- 0.071 degC); assay type: functional; how it was run: as §2
Mus musculus [11] = experiment: Neurotoxicity in albino mouse assessed as alteration of motor activity at 2 mg/kg, po measured after 60 mins for 60 secs by rotarod test; assay type: toxicity, organism-based; design: dose 2 mg/kg, route oral; conditions: in vivo
How it was run: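 Male albino mice on a 1 in. knurled wooden rod rotating at 6–10 rpm. Testing began 60 min after oral dosing. Neurological toxicity was defined as failure to stay on the rod for 1 min or more.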

Mus musculus [12] = experiment: Analgesic activity in albino mouse assessed as inhibition of acetic acid-induced writhing at 10 mg/kg, po administered 1 hr prior challenge relative to control; assay type: functional; how it was run: as §1

| SMILES | inhibition in vivo at 60 mg/kg (Mus musculus [1]) [%] | T (Rattus norvegicus [2]) [°C] | T (Rattus norvegicus [3]) [°C] | Activity (Mus musculus [4]) | degraded at 2 h [5] [%] | logP [6] | T (Rattus norvegicus [7]) [°C] | T (Rattus norvegicus [8]) [°C] | T (Rattus norvegicus [9]) [°C] | T (Rattus norvegicus [10]) [°C] | Activity (Mus musculus [11]) | inhibition in vivo at 10 mg/kg (Mus musculus [12]) [%] |
| --- | --- | --- | --- | --- | --- | --- | --- | --- | --- | --- | --- | --- |
| CC1C(=O)CC(c2ccc(Cl)cc2)N(C(=O)CCl)C1c1ccc(N(C)C)cc1 (stereo not given) | 17.8 | 38.56 | 37.86 | Non-toxic | 76.8 | 1.24 | 39 | – | – | – | – | – |
| CC1C(=O)CC(c2ccc(Cl)cc2)N(C(=O)CN2CCN(C)CC2)C1c1ccc(N(C)C)cc1 (stereo not given) | 28.1 | 38.14 | 37.52 | Non-toxic | 77.6 | 1.35 | 38.9 | – | – | – | – | – |
| CC1C(=O)CC(c2ccc(F)cc2)N(C(=O)CCl)C1c1ccc(Cl)cc1 (stereo not given) | 57.6 | 37.54 | 37.16 | Non-toxic | 1.17 | 1.72 | 38.14 | – | – | – | – | – |
| CC1C(=O)CC(c2ccc(F)cc2)N(C(=O)CN2CCN(C)CC2)C1c1ccc(Cl)cc1 (stereo not given) | 65.5 | 37.16 | 37.18 | Non-toxic | 4.49 | 2.09 | 37.9 | – | – | – | – | – |
| COc1ccc(C2C(C)C(=O)CC(c3ccc(F)cc3)N2C(=O)CCl)cc1 (stereo not given) | 51.2 | 37.9 | 37.2 | Non-toxic | 2.01 | 1.42 | 38.58 | – | – | – | – | – |
| COc1ccc(C2C(C)C(=O)CC(c3ccc(F)cc3)N2C(=O)CN2CCN(C)CC2)cc1 (stereo not given) | 55.2 | 37.44 | 37.1 | Non-toxic | 2.51 | 1.53 | 38.18 | – | – | – | – | – |
| CC1C(=O)CC(c2ccc(Cl)cc2)N(C(=O)CCl)C1c1ccc(O)cc1 (stereo not given) | 39.7 | 38.5 | 37.14 | Non-toxic | 42.7 | 1.05 | 38.92 | – | – | – | – | – |
| COc1ccc(C2C(C)C(=O)CC(c3ccc(Cl)cc3)N2C(=O)CCl)cc1 (stereo not given) | 44.1 | 38.36 | 37.2 | Non-toxic | 2.68 | 1.29 | 38.76 | – | – | – | – | – |
| COc1ccc(C2C(C)C(=O)CC(c3ccc(Cl)cc3)N2C(=O)CN2CCN(C)CC2)cc1 (stereo not given) | 53 | 37.68 | 37.28 | Non-toxic | 18.8 | 1.48 | 38.52 | – | – | – | – | – |
| CC1C(=O)CC(c2ccc(F)cc2)N(C(=O)CCl)C1c1ccc(O)cc1 (stereo not given) | 51.2 | 38.3 | 37.16 | Non-toxic | 43.2 | 1.14 | 38.72 | – | – | – | – | – |
| CC(=O)Nc1ccc(O)cc1 [ACETAMINOPHEN] | – | – | – | – | – | – | – | 37.88 | 37.14 | 37.1 | – | – |
| CN1C(=O)CN=C(c2ccccc2)c2cc(Cl)ccc21 [DIAZEPAM] | – | – | – | – | – | – | – | – | – | – | Toxic | – |
| O=C(O)Cc1ccccc1Nc1c(Cl)cccc1Cl [DICLOFENAC SODIUM] | – | – | – | – | – | – | – | – | – | – | – | 56.5 |

From ChEMBL document CHEMBL3286132, “Syntheses, characterization and evaluation of novel 2,6-diarylpiperidin-4-ones as potential analgesic-antipyretic agents” (Eur J Med Chem, 2014)
